The text below walks through data of ChEMBL document CHEMBL1139058, “Synthesis, in vitro and in silico evaluation of l-tyrosine containing PPARalpha/gamma dual agonists” (2007).

Assay [1] in a line: Agonist activity at human PPARgamma 1 in HEK293T cells at 50 uM by GAL4 transactivation assay relative to rosiglitazone. Format: functional, HEK-293T. The method in brief:
(§1)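 HEK 293T cells grown in DMEM-10% FBS at 37 °C, 5% CO2, then plated at 50–60% confluence in DMEM with 10% delipidated FBS one day before Superfect transfection. Reagent removed after 3 h. At 42 h post-transfection, cells moved to phenol red-free DMEM-DFBS and treated 18 h with compound or vehicle. Cells lysed, luciferase measured, expressed as fold activation over untreated cells.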

For assay [2], the target named is T1, Peroxisome proliferator-activated receptor alpha (Homo sapiens) (UniProt Q07869).
T1 sequence (whole entry): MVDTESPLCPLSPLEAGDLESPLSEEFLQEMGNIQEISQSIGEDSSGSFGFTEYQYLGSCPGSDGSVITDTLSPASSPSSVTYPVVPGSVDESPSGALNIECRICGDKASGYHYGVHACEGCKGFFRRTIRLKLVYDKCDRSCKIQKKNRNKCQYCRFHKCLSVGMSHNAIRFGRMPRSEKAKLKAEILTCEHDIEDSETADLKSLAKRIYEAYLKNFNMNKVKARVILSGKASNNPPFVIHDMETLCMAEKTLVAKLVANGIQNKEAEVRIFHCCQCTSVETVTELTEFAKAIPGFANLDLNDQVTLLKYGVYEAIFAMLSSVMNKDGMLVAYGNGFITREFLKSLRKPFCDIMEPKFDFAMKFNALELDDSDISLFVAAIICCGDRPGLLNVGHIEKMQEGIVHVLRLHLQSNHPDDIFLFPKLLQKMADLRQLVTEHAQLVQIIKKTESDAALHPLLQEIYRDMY
The assay is described as follows: Agonist activity at human PPARalpha in HEK293T cells at 50 uM by GAL4 transactivation assay relative to WY-14643. Particulars: HEK-293T. It counts as functional, cell-based. Put shortly: as §1

Regarding `COC(=O)[C@H](Cc1ccc(OCCOc2ccc3c(c2)[nH]c2ccccc23)cc1)N/C(C)=C\C(=O)c1ccccc1`, the Activity in assay [1] was 1.8; in assay [2], 1.9.

As for `C/C(=C/C(=O)c1ccccc1)N[C@@H](Cc1ccc(OCCOc2ccc3c(c2)[nH]c2ccccc23)cc1)C(=O)O`, the figures for the Activity in assay [1] and in assay [2] were 4.2 and 2, respectively.

Take `COC(=O)[C@H](Cc1ccc(OCCn2c3ccccc3c3ccccc32)cc1)N/C(C)=C\C(=O)c1ccccc1`: the Activity in assay [1] turned out to be 1.9; in assay [2], 1.2.

Regarding `O=C(C1=C(N[C@@H](Cc2ccc(OCCn3c4ccccc4c4ccccc43)cc2)C(=O)O)CCCC1)c1ccccc1`, the values for the Activity in assay [1] and in assay [2] were 8.4 and 1, respectively.

Regarding `COC(=O)[C@H](Cc1ccc(OCCOc2cccc3[nH]c4ccccc4c23)cc1)NC1=C(C(=O)c2ccccc2)CCCC1`, the Activity in assay [1] stood at 4.7; in assay [2], 1.4.

Regarding `C/C(=C/C(=O)c1ccccc1)N[C@@H](Cc1ccc(OCCCOc2cccc3[nH]c4ccccc4c23)cc1)C(=O)O`, the Activity in assay [1] came to 15.1; in assay [2], 5.1.

In the case of `COC(=O)[C@H](Cc1ccc(OCCn2c3ccccc3c3ccccc32)cc1)NC1=C(C(=O)c2ccccc2)CCCC1`, the figures for the Activity in assay [1] and in assay [2] were 3 and 0.5, respectively.

On to `C/C(=C/C(=O)c1ccccc1)N[C@@H](Cc1ccc(OCCOc2cccc3[nH]c4ccccc4c23)cc1)C(=O)O`, for which the Activity worked out at 48.2 in assay [1] and 4.6 in assay [2].

`C/C(=C/C(=O)c1ccccc1)N[C@@H](Cc1ccc(OCCOc2cc(C(F)(F)F)nc3c(C(F)(F)F)cccc23)cc1)C(=O)O`: the Activity in assay [1] was found to be 2.3; in assay [2], 1.1.

As for `O=C(C1=C(N[C@@H](Cc2ccc(OCCOc3cccc4[nH]c5ccccc5c34)cc2)C(=O)O)CCCC1)c1ccccc1`, the Activity stood at 11.2 in assay [1] and 1.2 in assay [2].

With `C/C(=C/C(=O)c1ccccc1)N[C@@H](Cc1ccc(OCCOc2ccc(C(=O)c3ccc(Cl)cc3)cc2)cc1)C(=O)O`, the Activity in assay [1] came to 22.6; in assay [2], 2.8.

For `C/C(=C/C(=O)c1ccccc1)N[C@@H](Cc1ccc(OCCc2ccc(C(F)(F)F)cc2)cc1)C(=O)O`, the values for the Activity in assay [1] and in assay [2] were 0.7 and 0.3, respectively.

Turning to `C/C(=C/C(=O)c1ccccc1)N[C@@H](Cc1ccc(OCCn2c3ccccc3c3ccccc32)cc1)C(=O)O`, the Activity amounted to 1.7 in assay [1] and 1.4 in assay [2].
